Experiment [1] has as its target T1, Calcitonin receptor (Homo sapiens) (UniProt P30988).
T1 sequence (whole entry): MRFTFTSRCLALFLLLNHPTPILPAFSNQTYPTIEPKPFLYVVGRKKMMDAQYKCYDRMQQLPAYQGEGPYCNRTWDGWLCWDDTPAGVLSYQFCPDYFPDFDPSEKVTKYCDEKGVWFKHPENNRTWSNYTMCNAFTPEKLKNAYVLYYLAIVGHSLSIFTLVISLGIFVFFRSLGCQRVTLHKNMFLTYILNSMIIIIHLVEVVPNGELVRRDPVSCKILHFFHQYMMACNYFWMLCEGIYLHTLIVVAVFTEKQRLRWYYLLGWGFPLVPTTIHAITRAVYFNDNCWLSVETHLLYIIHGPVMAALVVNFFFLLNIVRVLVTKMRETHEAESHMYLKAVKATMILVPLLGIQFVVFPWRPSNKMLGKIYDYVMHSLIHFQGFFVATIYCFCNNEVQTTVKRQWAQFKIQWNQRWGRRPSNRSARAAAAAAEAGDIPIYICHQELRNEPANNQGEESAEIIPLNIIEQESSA

Experiment [2] deals with T2, Calcitonin receptor (Rattus norvegicus) (UniProt P32214).
T2 sequence (whole entry): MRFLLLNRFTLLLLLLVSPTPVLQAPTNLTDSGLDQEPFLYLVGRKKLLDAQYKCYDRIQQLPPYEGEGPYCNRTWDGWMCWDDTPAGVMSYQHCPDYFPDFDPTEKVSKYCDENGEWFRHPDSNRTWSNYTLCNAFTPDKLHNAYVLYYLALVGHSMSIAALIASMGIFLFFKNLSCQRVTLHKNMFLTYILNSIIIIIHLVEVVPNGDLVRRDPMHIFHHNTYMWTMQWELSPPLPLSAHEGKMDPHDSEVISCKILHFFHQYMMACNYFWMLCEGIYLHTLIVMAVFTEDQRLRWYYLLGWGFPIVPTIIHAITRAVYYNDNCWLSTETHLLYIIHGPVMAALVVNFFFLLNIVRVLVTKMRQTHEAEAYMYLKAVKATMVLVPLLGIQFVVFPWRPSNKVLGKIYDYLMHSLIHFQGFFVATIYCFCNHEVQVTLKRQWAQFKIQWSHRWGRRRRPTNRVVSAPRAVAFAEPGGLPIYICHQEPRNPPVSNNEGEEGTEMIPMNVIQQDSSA
The experiment in a line: Affinity for calcitonin receptor of rat brain relative to [125I]-salmon calcitonin. An outline of the steps:
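Male Sprague–Dawley rat (250–350 g) brain membranes (~0.63 mg protein/tube) were shaken on ice for 30 min with 10 pM final [125I-Tyr22]sCT and competitor in 50 mM Tris-HCl pH 7.4 with 34 μM bacitracin. Tubes were centrifuged and the pellets washed, SDS-solubilized and scintillation counted. Nonspecific binding was taken with 1 μM sCT. IC50 came from probit analysis, and relative affinity set sCT = 100%.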

A value given as a limit tells only on which side of the number the result lay.

The results in this text go back to ChEMBL document CHEMBL1135734, “Side-chain lactam-bridge conformational constraints differentiate the activities of salmon and human calcitonins and reveal a new design concept for potent calcitonin analogues” (J Med Chem, 2002).

As for `CC[C@H](C)[C@H](NC(=O)[C@H](C)NC(=O)[C@@H](NC(=O)[C@H](CCC(N)=O)NC(=O)[C@H]1CCCN1C(=O)[C@H](Cc1ccccc1)NC(=O)[C@@H](NC(Cc1c[nH]cn1)C(=O)N[C@@H](Cc1ccccc1)C(=O)[C@H](CCCCN)NC(=O)[C@H](CC(N)=O)NC(=O)[C@H](Cc1ccccc1)NC(=O)[C@H](CC(=O)O)NC(=O)[C@H](CCC(N)=O)NC(=O)[C@@H](NC(=O)[C@H](Cc1ccc(O)cc1)NC(=O)[C@@H](NC(=O)CNC(=O)[C@H](CC(C)C)NC(=O)[C@H](CCSC)NC(=O)[C@H](CS)NC(=O)[C@@H](NC(=O)[C@H](CO)NC(=O)[C@H](CC(C)C)NC(=O)[C@H](CC(N)=O)NC(=O)CNC(=O)[C@@H](N)CS)[C@@H](C)O)[C@@H](C)O)[C@@H](C)O)[C@@H](C)O)[C@@H](C)O)C(=O)NCC(=O)N[C@H](C(=O)NCC(=O)N[C@@H](C)C(=O)N1CCC[C@@H]1C(N)=O)C(C)C` (some centres undefined), in experiment [1], the ED50 is 0.6 nM. Besides, the Relative affinity in experiment [2] amounted to 0.015.

As for `CC[C@H](C)[C@H](NC(=O)[C@H](C)NC(=O)[C@@H](NC(=O)[C@H](CCC(N)=O)NC(=O)[C@H]1CCCN1C(=O)[C@H](Cc1ccccc1)NC(=O)[C@@H](N[C@@H](Cc1c[nH]cn1)C(=O)N1CCC[C@H]1C(=O)[C@H](CCCCN)NC(=O)[C@H](CC(N)=O)NC(=O)[C@H](Cc1ccccc1)NC(=O)[C@H](CC(=O)O)NC(=O)[C@H](CCC(N)=O)NC(=O)[C@@H](NC(=O)[C@H](Cc1ccc(O)cc1)NC(=O)[C@@H](NC(=O)CNC(=O)[C@H](CC(C)C)NC(=O)[C@H](CCSC)NC(=O)[C@H](CS)NC(=O)[C@@H](NC(=O)[C@H](CO)NC(=O)[C@H](CC(C)C)NC(=O)[C@H](CC(N)=O)NC(=O)CNC(=O)[C@@H](N)CS)[C@@H](C)O)[C@@H](C)O)[C@@H](C)O)[C@@H](C)O)[C@@H](C)O)C(=O)NCC(=O)N[C@H](C(=O)NCC(=O)N[C@@H](C)C(=O)N1CCC[C@@H]1C(N)=O)C(C)C`, the ED50 in experiment [1] came to 22 nM. For the same compound, the Relative affinity in experiment [2] is below 0.0075.

On to `CC[C@H](C)[C@H](NC(=O)[C@H](C)NC(=O)[C@@H](NC(=O)[C@H](CCC(N)=O)NC(=O)[C@H]1CCCN1C(=O)[C@H](Cc1ccccc1)NC(=O)[C@@H](N[C@@H](Cc1c[nH]cn1)C(=O)NC(CCCCN)C(=O)[C@@H]1CCCN1C(=O)[C@H](CC(N)=O)NC(=O)[C@H](Cc1ccccc1)NC(=O)[C@H](CC(=O)O)NC(=O)[C@H](CCC(N)=O)NC(=O)[C@@H](NC(=O)[C@H](Cc1ccc(O)cc1)NC(=O)[C@@H](NC(=O)CNC(=O)[C@H](CC(C)C)NC(=O)[C@H](CCSC)NC(=O)[C@H](CS)NC(=O)[C@@H](NC(=O)[C@H](CO)NC(=O)[C@H](CC(C)C)NC(=O)[C@H](CC(N)=O)NC(=O)CNC(=O)[C@@H](N)CS)[C@@H](C)O)[C@@H](C)O)[C@@H](C)O)[C@@H](C)O)[C@@H](C)O)C(=O)NCC(=O)N[C@H](C(=O)NCC(=O)N[C@@H](C)C(=O)N1CCC[C@@H]1C(N)=O)C(C)C` (some centres undefined), for which the ED50 in experiment [1] was 104 nM. The Relative affinity in experiment [2] is below 0.0075.

For `CC(C)C[C@H](NC(=O)[C@H](CCCCN)NC(=O)CNC(=O)[C@H](CC(C)C)NC(=O)[C@@H](NC(=O)[C@H](CS)NC(=O)[C@@H](NC(=O)[C@H](CO)NC(=O)[C@H](CC(C)C)NC(=O)[C@H](CC(N)=O)NC(=O)[C@H](CO)NC(=O)[C@@H](N)CS)[C@@H](C)O)C(C)C)C(=O)N[C@@H](CO)C(=O)N[C@@H](CCC(N)=O)C(=O)N[C@@H](CCC(=O)O)C(=O)N[C@@H](CC(C)C)C(=O)N[C@H]1CC(=O)NCCCC[C@@H](C(=O)N[C@@H](Cc2ccc(O)cc2)C(=O)N2CCC[C@@H]2C(=O)N[C@@H](CCCN=C(N)N)C(=O)N[C@H](C(=O)N[C@@H](CC(N)=O)C(=O)N[C@H](C(=O)NCC(=O)N[C@@H](CO)C(=O)NCC(=O)N[C@H](C(=O)N2CCC[C@@H]2C(N)=O)[C@@H](C)O)[C@@H](C)O)[C@@H](C)O)NC(=O)[C@H](Cc2cn(N)cn2)NC(=O)[C@H](CC(C)C)NC(=O)[C@H](CCCCN)NC1=O`, the ED50 in experiment [1] was 0.075 nM. For the same compound, the Relative affinity in experiment [2] is 210.

For the compound `CC(C)C[C@H](NC(=O)[C@H](CCCCN)NC(=O)CNC(=O)[C@H](CC(C)C)NC(=O)[C@@H](NC(=O)[C@H](CS)NC(=O)[C@@H](NC(=O)[C@H](CO)NC(=O)[C@H](CC(C)C)NC(=O)[C@H](CC(N)=O)NC(=O)[C@H](CO)NC(=O)[C@@H](N)CS)[C@@H](C)O)C(C)C)C(=O)N[C@@H](CO)C(=O)N[C@@H](CCC(N)=O)C(=O)N[C@@H](CCC(=O)O)C(=O)N[C@@H](CC(C)C)C(=O)N[C@H]1CC(=O)NCCC[C@@H](C(=O)N[C@@H](Cc2ccc(O)cc2)C(=O)N2CCC[C@@H]2C(=O)N[C@@H](CCCN=C(N)N)C(=O)N[C@H](C(=O)N[C@@H](CC(N)=O)C(=O)N[C@H](C(=O)NCC(=O)N[C@@H](CO)C(=O)NCC(=O)N[C@H](C(=O)N2CCC[C@@H]2C(N)=O)[C@@H](C)O)[C@@H](C)O)[C@@H](C)O)NC(=O)[C@H](CCC(N)=O)NC(=O)[C@H](CC(C)C)NC(=O)[C@H](CCCCN)NC1=O`, in experiment [1], the ED50 was found to be 0.091 nM. For the same compound, the Relative affinity in experiment [2] is 120.

As to `CC(C)C[C@H](NC(=O)[C@H](CCCCN)NC(=O)CNC(=O)[C@H](CC(C)C)NC(=O)[C@@H](NC(=O)[C@H](CS)NC(=O)[C@@H](NC(=O)[C@H](CO)NC(=O)[C@H](CC(C)C)NC(=O)[C@H](CC(N)=O)NC(=O)[C@H](CO)NC(=O)[C@@H](N)CS)[C@@H](C)O)C(C)C)C(=O)N[C@@H](CO)C(=O)N[C@@H](CCC(N)=O)C(=O)N[C@@H](CCC(=O)O)C(=O)N[C@@H](CC(C)C)C(=O)N[C@@H](Cc1c[nH]cn1)C(=O)N[C@@H](CCCCN)C(=O)N[C@@H](CC(C)C)C(=O)N[C@@H](CCC(N)=O)C(=O)N[C@H](C(=O)N[C@@H](Cc1ccc(O)cc1)C(=O)N1CCC[C@@H]1C(=O)N[C@@H](CCCN=C(N)N)C(=O)N[C@H](C(=O)N[C@@H](CC(N)=O)C(=O)N[C@H](C(=O)NCC(=O)N[C@@H](CO)C(=O)NCC(=O)N[C@H](C(=O)N1CCC[C@@H]1C(N)=O)[C@@H](C)O)[C@@H](C)O)[C@@H](C)O)[C@@H](C)O`, the ED50 in experiment [1] came to 0.115 nM. In addition, the Relative affinity in experiment [2] came out at 100.

For the compound `CC(C)C[C@H](NC(=O)[C@H](CCCCN)NC(=O)CNC(=O)[C@H](CC(C)C)NC(=O)[C@@H](NC(=O)[C@H](CS)NC(=O)[C@@H](NC(=O)[C@H](CO)NC(=O)[C@H](CC(C)C)NC(=O)[C@H](CC(N)=O)NC(=O)[C@H](CO)NC(=O)[C@@H](N)CS)[C@@H](C)O)C(C)C)C(=O)N[C@@H](CO)C(=O)N[C@@H](CCC(N)=O)C(=O)N[C@@H](CCC(=O)O)C(=O)N[C@@H](CC(C)C)C(=O)N[C@H]1CC(=O)NCCC[C@@H](C(=O)N[C@@H](Cc2ccc(O)cc2)C(=O)N2CCC[C@@H]2C(=O)N[C@@H](CCCN=C(N)N)C(=O)N[C@H](C(=O)N[C@@H](CC(N)=O)C(=O)N[C@H](C(=O)NCC(=O)N[C@@H](CO)C(=O)NCC(=O)N[C@H](C(=O)N2CCC[C@@H]2C(N)=O)[C@@H](C)O)[C@@H](C)O)[C@@H](C)O)NC(=O)[C@H](Cc2cn(N)cn2)NC(=O)[C@H](CC(C)C)NC(=O)[C@H](CCCCN)NC1=O`, the ED50 in experiment [1] worked out at 0.053 nM. In experiment [2], the Relative affinity was determined as 150.
